Reference: ChEMBL document CHEMBL4834437, “Improvement of Oral Bioavailability of Pyrazolo-Pyridone Inhibitors of the Interaction of DCN1/2 and UBE2M” (J Med Chem, 2021)

Assays:
[1] = mouse, in vivo, po, 50 mg/kg, 24 h
[2] = Toxicity in C57BL/6 mouse assessed as adverse effect at 50 mg/kg, po administered as single dose measured after 48 hrs; type: organism-based; settings: in vivo
In short: (§1)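 Mice were watched for adverse reactions for 48 h after a single iv (15 mg/kg) or oral (50 mg/kg) dose. Vehicle was EtOH/PG/PEG/PBS (10/10/40/39, pH 7.4) with 1% (w/v) […]-β-cyclodextrin.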

[3] = Toxicity in C57BL/6 mouse assessed as adverse effect at 15 mg/kg, iv administered as single dose measured after 48 hrs; type: organism-based; settings: in vivo
In short: as §1

[4] = Toxicity in C57BL/6 mouse assessed as effect on MCV level at 50 mg/kg, po administered as 10 consecutive doses measured after 48 hrs; type: organism-based; settings: in vivo
[5] = Toxicity in C57BL/6 mouse assessed as effect on lymphocyte level at 50 mg/kg, po administered as 10 consecutive doses measured after 48 hrs; type: organism-based; settings: in vivo
[6] = Toxicity in C57BL/6 mouse assessed as effect on Na/K ratio at 200 mg/kg, po administered as single dose measured after 48 hrs; type: organism-based; settings: in vivo
[7] = Toxicity in C57BL/6 mouse assessed as effect on globulin level at 200 mg/kg, po administered as single dose measured after 48 hrs; type: organism-based; settings: in vivo
[8] = Toxicity in C57BL/6 mouse assessed as effect on BUN/creatinine ratio at 50 mg/kg, po administered as 10 consecutive doses measured after 48 hrs; type: organism-based; settings: in vivo
[9] = Toxicity in C57BL/6 mouse assessed as effect on MCH level at 50 mg/kg, po administered as 10 consecutive doses measured after 48 hrs; type: organism-based; settings: in vivo
[10] = Toxicity in C57BL/6 mouse assessed as effect on AST level at 50 mg/kg, po administered as 10 consecutive doses measured after 48 hrs; type: organism-based; settings: in vivo
[11] = Toxicity in C57BL/6 mouse assessed as effect on MCHC level at 50 mg/kg, po administered as 10 consecutive doses measured after 48 hrs; type: organism-based; settings: in vivo
[12] = Toxicity in C57BL/6 mouse assessed as effect on creatinine level at 50 mg/kg, po administered as 10 consecutive doses measured after 48 hrs; type: organism-based; settings: in vivo
[13] = Toxicity in C57BL/6 mouse assessed as effect on potassium level at 200 mg/kg, po administered as single dose measured after 48 hrs; type: organism-based; settings: in vivo
[14] = Toxicity in C57BL/6 mouse assessed as effect on total bilirubin level at 200 mg/kg, po administered as single dose measured after 48 hrs; type: organism-based; settings: in vivo
[15] = Toxicity in C57BL/6 mouse assessed as effect on calcium level at 50 mg/kg, po administered as 10 consecutive doses measured after 48 hrs; type: organism-based; settings: in vivo
[16] = Toxicity in C57BL/6 mouse assessed as effect on BUN/creatinine ratio at 200 mg/kg, po administered as single dose measured after 48 hrs; type: organism-based; settings: in vivo
[17] = Toxicity in C57BL/6 mouse assessed as effect on BUN at 200 mg/kg, po administered as single dose measured after 48 hrs; type: organism-based; settings: in vivo
[18] = Toxicity in C57BL/6 mouse assessed as effect on RBC level at 50 mg/kg, po administered as 10 consecutive doses measured after 48 hrs; type: organism-based; settings: in vivo
[19] = Toxicity in C57BL/6 mouse assessed as effect on Na/K ratio at 50 mg/kg, po administered as 10 consecutive doses measured after 48 hrs; type: organism-based; settings: in vivo
[20] = Toxicity in C57BL/6 mouse assessed as effect on ALT level at 50 mg/kg, po administered as 10 consecutive doses measured after 48 hrs; type: organism-based; settings: in vivo
[21] = Toxicity in C57BL/6 mouse assessed as effect on monocyte level at 50 mg/kg, po administered as 10 consecutive doses measured after 48 hrs; type: organism-based; settings: in vivo
[22] = Toxicity in C57BL/6 mouse assessed as effect on cholesterol level at 200 mg/kg, po administered as single dose measured after 48 hrs; type: organism-based; settings: in vivo
[23] = Toxicity in C57BL/6 mouse assessed as effect on A/G ratio at 200 mg/kg, po administered as single dose measured after 48 hrs; type: organism-based; settings: in vivo
[24] = Toxicity in C57BL/6 mouse assessed as effect on CPK level at 200 mg/kg, po administered as single dose measured after 48 hrs; type: organism-based; settings: in vivo
in vivo = settings: C57BL/6, mouse, plasma
[25] = Toxicity in C57BL/6 mouse assessed as effect on creatinine level at 200 mg/kg, po administered as single dose measured after 48 hrs; type: organism-based; settings: in vivo
[26] = Toxicity in C57BL/6 mouse assessed as effect on BUN at 50 mg/kg, po administered as 10 consecutive doses measured after 48 hrs; type: organism-based; settings: in vivo
HCC95 = experiment: Inhibition of colony formation in human HCC95 cells at 10 uM measured after 10 days by nitroblue tetrazolium chloride reagent based assay relative to control; settings: HCC95, 240 h
[27] = Toxicity in C57BL/6 mouse assessed as effect on alkaline phosphatase level at 50 mg/kg, po administered as 10 consecutive doses measured after 48 hrs; type: organism-based; settings: in vivo
[28] = Toxicity in C57BL/6 mouse assessed as effect on HCT level at 50 mg/kg, po administered as 10 consecutive doses measured after 48 hrs; type: organism-based; settings: in vivo
[29] = Toxicity in C57BL/6 mouse assessed as effect on chloride level at 200 mg/kg, po administered as single dose measured after 48 hrs; type: organism-based; settings: in vivo
[30] = Toxicity in C57BL/6 mouse assessed as effect on albumin level at 50 mg/kg, po administered as 10 consecutive doses measured after 48 hrs; type: organism-based; settings: in vivo
[31] = Toxicity in C57BL/6 mouse assessed as effect on calcium level at 200 mg/kg, po administered as single dose measured after 48 hrs; type: organism-based; settings: in vivo
[32] = Toxicity in C57BL/6 mouse assessed as effect on phosphorous level at 50 mg/kg, po administered as 10 consecutive doses measured after 48 hrs; type: organism-based; settings: in vivo
[33] = Toxicity in po dosed C57BL/6 mouse assessed as maximum tolerated dose administered as 10 consecutive doses measured after 48 hrs; type: organism-based; settings: in vivo
[34] = Toxicity in C57BL/6 mouse assessed as effect on basophil level at 50 mg/kg, po administered as 10 consecutive doses measured after 48 hrs; type: organism-based; settings: in vivo
[35] = Toxicity in C57BL/6 mouse assessed as effect on total bilirubin level at 50 mg/kg, po administered as 10 consecutive doses measured after 48 hrs; type: organism-based; settings: in vivo
[36] = Toxicity in C57BL/6 mouse assessed as effect on neutrophil level at 50 mg/kg, po administered as 10 consecutive doses measured after 48 hrs; type: organism-based; settings: in vivo
[37] = Toxicity in C57BL/6 mouse assessed as effect on glucose level at 200 mg/kg, po administered as single dose measured after 48 hrs; type: organism-based; settings: in vivo
[38] = Toxicity in C57BL/6 mouse assessed as effect on alkaline phosphatase level at 200 mg/kg, po administered as single dose measured after 48 hrs; type: organism-based; settings: in vivo
[39] = Toxicity in C57BL/6 mouse assessed as effect on CPK level at 50 mg/kg, po administered as 10 consecutive doses measured after 48 hrs; type: organism-based; settings: in vivo
[40] = Toxicity in C57BL/6 mouse assessed as effect on ALT level at 200 mg/kg, po administered as single dose measured after 48 hrs; type: organism-based; settings: in vivo
[41] = Toxicity in C57BL/6 mouse assessed as effect on albumin level at 200 mg/kg, po administered as single dose measured after 48 hrs; type: organism-based; settings: in vivo
[42] = Oral bioavailability in C57BL/6 mouse; type: ADME, organism-based; settings: in vivo
In short: (§2)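 Single dose given to mice either intravenously at 15 mg/kg or orally at 50 mg/kg. Plasma drug concentration was followed over 24 h. Concentrations below LLOQ were reported as half LLOQ.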

[43] = Toxicity in C57BL/6 mouse assessed as effect on eosinophil level at 50 mg/kg, po administered as 10 consecutive doses measured after 48 hrs; type: organism-based; settings: in vivo
[44] = Toxicity in C57BL/6 mouse assessed as effect on cholesterol level at 50 mg/kg, po administered as 10 consecutive doses measured after 48 hrs; type: organism-based; settings: in vivo
[45] = Toxicity in C57BL/6 mouse assessed as effect on chloride level at 50 mg/kg, po administered as 10 consecutive doses measured after 48 hrs; type: organism-based; settings: in vivo
[46] = Toxicity in C57BL/6 mouse assessed as effect on platelet level at 50 mg/kg, po administered as 10 consecutive doses measured after 48 hrs; type: organism-based; settings: in vivo
[47] = Toxicity in C57BL/6 mouse assessed as effect on sodium level at 50 mg/kg, po administered as 10 consecutive doses measured after 48 hrs; type: organism-based; settings: in vivo
[48] = Toxicity in C57BL/6 mouse assessed as effect on WBC level at 50 mg/kg, po administered as 10 consecutive doses measured after 48 hrs; type: organism-based; settings: in vivo
[49] = Toxicity in po dosed C57BL/6 mouse assessed as maximum tolerated dose administered as single dose measured after 48 hrs; type: organism-based; settings: in vivo
[50] = Toxicity in C57BL/6 mouse assessed as effect on HGB level at 50 mg/kg, po administered as 10 consecutive doses measured after 48 hrs; type: organism-based; settings: in vivo
[51] = Toxicity in C57BL/6 mouse assessed as effect on AST level at 200 mg/kg, po administered as single dose measured after 48 hrs; type: organism-based; settings: in vivo
[52] = Toxicity in C57BL/6 mouse assessed as effect on phosphorous level at 200 mg/kg, po administered as single dose measured after 48 hrs; type: organism-based; settings: in vivo
[53] = Toxicity in C57BL/6 mouse assessed as effect on sodium level at 200 mg/kg, po administered as single dose measured after 48 hrs; type: organism-based; settings: in vivo
[54] = Toxicity in C57BL/6 mouse assessed as effect on globulin level at 50 mg/kg, po administered as 10 consecutive doses measured after 48 hrs; type: organism-based; settings: in vivo
[55] = Toxicity in C57BL/6 mouse assessed as effect on potassium level at 50 mg/kg, po administered as 10 consecutive doses measured after 48 hrs; type: organism-based; settings: in vivo
[56] = Toxicity in C57BL/6 mouse assessed as effect on A/G ratio at 50 mg/kg, po administered as 10 consecutive doses measured after 48 hrs; type: organism-based; settings: in vivo
[57] = Toxicity in C57BL/6 mouse assessed as effect on glucose level at 50 mg/kg, po administered as 10 consecutive doses measured after 48 hrs; type: organism-based; settings: in vivo
[58] = Oral bioavailability in C57BL/6 mouse at 50 mg/kg administered as single dose measured up to 24 hrs by LC/MS analysis; type: ADME, organism-based; settings: in vivo
In short: as §2

[59] = AUC in C57BL/6 mouse at 50 mg/kg, po administered as single dose measured up to 24 hrs by LC/MS analysis; type: ADME, organism-based; design: route oral, dose 50 mg/kg, time <=24; settings: in vivo
In short: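 Plasma drug concentration followed over 24 h. Concentrations below LLOQ were entered as half LLOQ. The same formulation was used for a separate intravenous arm at 15 mg/kg.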

CCN1C(=O)[C@@H](NC(=O)c2cccc(C)c2)[C@@H](c2ccc(F)cc2)c2c(C)nn(-c3ccccc3)c21 (relative stereo)
360 nM: Cmax [1]
Non-Toxic: Activity [2] | Activity [3]

CCN1C(=O)[C@@H](NC(=O)c2cccc(C(F)(F)F)c2)[C@@H](c2ccc(F)cc2)c2c(CN)nn(-c3ccccc3)c21 (relative stereo)
20 mL/min/kg: clearance (in vivo)
100%: inhibition at 10 µM (HCC95)
6000 nM: Cmax [1]
Non-Toxic: Activity [4] | Activity [5] | Activity [6] | Activity [7] | Activity [8] | Activity [9] | Activity [10] | Activity [11] | Activity [12] | Activity [13] | Activity [14] | Activity [15] | Activity [16] | Activity [17] | Activity [18] | Activity [19] | Activity [20] | Activity [21] | Activity [22] | Activity [23] | Activity [24] | Activity [25] | Activity [26] | Activity [27] | Activity [28] | Activity [29] | Activity [30] | Activity [31] | Activity [32] | Activity [34] | Activity [35] | Activity [36] | Activity [37] | Activity [38] | Activity [39] | Activity [40] | Activity [41] | Activity [43] | Activity [44] | Activity [45] | Activity [46] | Activity [47] | Activity [48] | Activity [50] | Activity [51] | Activity [52] | Activity [53] | Activity [54] | Activity [55] | Activity [56] | Activity [57]
50 mg/kg: MTD at 48 h [33]
200 mg/kg: MTD at 48 h [49]
92%: bioavailability [42]

CCN1C(=O)[C@@H](NC(=O)c2cccc(C(F)(F)F)c2)[C@@H](c2ccc(F)cc2)c2c(C)nn(-c3ccccc3)c21 (relative stereo)
23.8 µM·h: AUC at 24 h [59]
1150 nM: Cmax [1]
36%: F [58]
